According to ChEMBL document CHEMBL1275589, “Molecular epidemiology, sequence types, and plasmid analyses of KPC-producing Klebsiella pneumoniae strains in Israel” (2010):
In brackets after ≈: the same amount, converted by molar mass.

Key:
[1] = system: Klebsiella pneumoniae; assay: Antimicrobial activity against carbapenem-resistant KPC-2 producing Klebsiella pneumoniae 475 ST 277 expressing beta-lactamase SHV-27, CTX-M-15 and OXA-4 by agar dilution method; assay type: functional
[2] = system: Klebsiella pneumoniae; assay: Antimicrobial activity against carbapenem-resistant KPC-2 producing Klebsiella pneumoniae 475 transformant by agar dilution method; assay type: functional
[3] = system: Klebsiella pneumoniae; assay: Antimicrobial activity against carbapenem-resistant KPC-2 producing Klebsiella pneumoniae 469 ST 277 expressing beta-lactamase SHV-27, CTX-M-15 and OXA-4 by agar dilution method; assay type: functional
[4] = system: Klebsiella pneumoniae; assay: Antimicrobial activity against carbapenem-resistant KPC-2 producing Klebsiella pneumoniae 469 transformant by agar dilution method; assay type: functional
[5] = system: Klebsiella pneumoniae; assay: Antimicrobial activity against carbapenem-resistant KPC-2 producing Klebsiella pneumoniae 523 ST 340 expressing beta-lactamase TEM-1, SHV-11 and OXA-2 by agar dilution method; assay type: functional
[6] = system: Klebsiella pneumoniae; assay: Antimicrobial activity against carbapenem-resistant KPC-2 producing Klebsiella pneumoniae 523 transformant by agar dilution method; assay type: functional
[7] = system: Klebsiella pneumoniae; assay: Antimicrobial activity against carbapenem-resistant KPC-2 producing Klebsiella pneumoniae 588 ST 340 expressing beta-lactamase TEM-1 and SHV-11 by agar dilution method; assay type: functional
[8] = system: Klebsiella pneumoniae; assay: Antimicrobial activity against carbapenem-resistant KPC-2 producing Klebsiella pneumoniae 588 transformant by agar dilution method; assay type: functional
[9] = system: Klebsiella pneumoniae; assay: Antimicrobial activity against carbapenem-resistant KPC-2 producing Klebsiella pneumoniae 365 transformant by agar dilution method; assay type: functional
[10] = system: Klebsiella pneumoniae; assay: Antimicrobial activity against carbapenem-resistant KPC-2 producing Klebsiella pneumoniae 531 ST 376 expressing beta-lactamase SHV-1 by agar dilution method; assay type: functional
[11] = system: Klebsiella pneumoniae; assay: Antimicrobial activity against carbapenem-resistant KPC-2 producing Klebsiella pneumoniae 531 transformant by agar dilution method; assay type: functional
[12] = system: Klebsiella pneumoniae; assay: Antimicrobial activity against carbapenem-resistant KPC-2 producing Klebsiella pneumoniae 525 ST 376 expressing beta-lactamase SHV-1 by agar dilution method; assay type: functional
[13] = system: Klebsiella pneumoniae; assay: Antimicrobial activity against carbapenem-resistant KPC-2 producing Klebsiella pneumoniae 525 transformant by agar dilution method; assay type: functional
[14] = system: Klebsiella pneumoniae; assay: Antimicrobial activity against carbapenem-resistant KPC-2 producing Klebsiella pneumoniae 526 ST 376 expressing beta-lactamase SHV-1 by agar dilution method; assay type: functional
[15] = system: Klebsiella pneumoniae; assay: Antimicrobial activity against carbapenem-resistant KPC-2 producing Klebsiella pneumoniae 526 transformant by agar dilution method; assay type: functional
[16] = system: Klebsiella pneumoniae; assay: Antimicrobial activity against KPC-3 producing Klebsiella pneumoniae 549 ST 327 expressing beta-lactamase TEM-1 and CTX-M-2 by agar dilution method; assay type: functional
[17] = system: Klebsiella pneumoniae; assay: Antimicrobial activity against KPC-3 producing Klebsiella pneumoniae 549 transformant by agar dilution method; assay type: functional
[18] = system: Klebsiella pneumoniae; assay: Antimicrobial activity against KPC-3 producing Klebsiella pneumoniae 557 transformant by agar dilution method; assay type: functional
[19] = system: Escherichia coli; assay: Antimicrobial activity against Escherichia coli Genehogs by agar dilution method; assay type: functional
Procedure, shortened: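 Carbapenem MICs by agar dilution, interpreted per CLSI. FDA Enterobacteriaceae breakpoints applied: susceptible ≤2 μg/ml, intermediate 4 μg/ml, resistant ≥8 μg/ml. Transformants were made in recipient E. coli GeneHogs with purified plasmid DNA.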

[20] = system: Klebsiella pneumoniae; assay: Antimicrobial activity against KPC-3 producing Klebsiella pneumoniae 557 ST 258 expressing beta-lactamase TEM-1 by agar dilution method
[21] = system: Klebsiella pneumoniae; assay: Antimicrobial activity against carbapenem-resistant KPC-2 producing Klebsiella pneumoniae 365 ST 376 expressing beta-lactamase SHV-1, CTX-M-15 and OXA-4 by agar dilution method
[22] = system: Klebsiella pneumoniae; assay: Antimicrobial activity against carbapenem-resistant KPC-2 producing Klebsiella pneumoniae 523 ST 340 expressing beta-lactamase TEM-1, SHV-11 and OXA-2 by Etest; assay type: functional
[23] = system: Klebsiella pneumoniae; assay: Antimicrobial activity against carbapenem-resistant KPC-2 producing Klebsiella pneumoniae 523 transformant by Etest; assay type: functional
[24] = system: Klebsiella pneumoniae; assay: Antimicrobial activity against carbapenem-resistant KPC-2 producing Klebsiella pneumoniae 588 ST 340 expressing beta-lactamase TEM-1 and SHV-11 by Etest; assay type: functional
[25] = system: Klebsiella pneumoniae; assay: Antimicrobial activity against carbapenem-resistant KPC-2 producing Klebsiella pneumoniae 588 transformant by Etest; assay type: functional
[26] = system: Klebsiella pneumoniae; assay: Antimicrobial activity against carbapenem-resistant KPC-2 producing Klebsiella pneumoniae 365 transformant by Etest; assay type: functional
[27] = system: Klebsiella pneumoniae; assay: Antimicrobial activity against carbapenem-resistant KPC-2 producing Klebsiella pneumoniae 531 ST 376 expressing beta-lactamase SHV-1 by Etest; assay type: functional
[28] = system: Klebsiella pneumoniae; assay: Antimicrobial activity against carbapenem-resistant KPC-2 producing Klebsiella pneumoniae 531 transformant by Etest; assay type: functional
[29] = system: Klebsiella pneumoniae; assay: Antimicrobial activity against carbapenem-resistant KPC-2 producing Klebsiella pneumoniae 525 ST 376 expressing beta-lactamase SHV-1 by Etest; assay type: functional
[30] = system: Klebsiella pneumoniae; assay: Antimicrobial activity against carbapenem-resistant KPC-2 producing Klebsiella pneumoniae 525 transformant by Etest; assay type: functional
[31] = system: Klebsiella pneumoniae; assay: Antimicrobial activity against carbapenem-resistant KPC-2 producing Klebsiella pneumoniae 526 ST 376 expressing beta-lactamase SHV-1 by Etest; assay type: functional
[32] = system: Klebsiella pneumoniae; assay: Antimicrobial activity against carbapenem-resistant KPC-2 producing Klebsiella pneumoniae 526 transformant by Etest; assay type: functional
[33] = system: Klebsiella pneumoniae; assay: Antimicrobial activity against KPC-3 producing Klebsiella pneumoniae 549 ST 327 expressing beta-lactamase TEM-1 and CTX-M-2 by Etest; assay type: functional
[34] = system: Klebsiella pneumoniae; assay: Antimicrobial activity against KPC-3 producing Klebsiella pneumoniae 549 transformant by Etest; assay type: functional
[35] = system: Klebsiella pneumoniae; assay: Antimicrobial activity against KPC-3 producing Klebsiella pneumoniae 557 transformant by Etest; assay type: functional
[36] = system: Escherichia coli; assay: Antimicrobial activity against Escherichia coli Genehogs by Etest; assay type: functional
[37] = system: Klebsiella pneumoniae; assay: Antimicrobial activity against carbapenem-resistant KPC-2 producing Klebsiella pneumoniae 475 ST 277 expressing beta-lactamase SHV-27, CTX-M-15 and OXA-4 by Etest; assay type: functional
[38] = system: Klebsiella pneumoniae; assay: Antimicrobial activity against carbapenem-resistant KPC-2 producing Klebsiella pneumoniae 475 transformant by Etest; assay type: functional
[39] = system: Klebsiella pneumoniae; assay: Antimicrobial activity against carbapenem-resistant KPC-2 producing Klebsiella pneumoniae 469 ST 277 expressing beta-lactamase SHV-27, CTX-M-15 and OXA-4 by Etest; assay type: functional
[40] = system: Klebsiella pneumoniae; assay: Antimicrobial activity against carbapenem-resistant KPC-2 producing Klebsiella pneumoniae 469 transformant by Etest; assay type: functional

Row | Compound | MIC [1] [µg/mL] | MIC [2] [µg/mL] | MIC [3] [µg/mL] | MIC [4] [µg/mL] | MIC [5] [µg/mL] | MIC [6] [µg/mL] | MIC [7] [µg/mL] | MIC [8] [µg/mL] | MIC [9] [µg/mL] | MIC [10] [µg/mL] | MIC [11] [µg/mL] | MIC [12] [µg/mL] | MIC [13] [µg/mL] | MIC [14] [µg/mL] | MIC [15] [µg/mL] | MIC [16] [µg/mL] | MIC [17] [µg/mL] | MIC [18] [µg/mL] | MIC [19] [µg/mL] | MIC [20] [µg/mL] | also measured
1 | C[C@@H](O)[C@H]1C(=O)N2C(C(=O)O)=C(SCCNC=N)C[C@H]12 [IMIPENEM ANHYDROUS] | 32 (≈ 107 µM) | 8 (≈ 26.7 µM) | 32 (≈ 107 µM) | 8 (≈ 26.7 µM) | 32 (≈ 107 µM) | 8 (≈ 26.7 µM) | 32 (≈ 107 µM) | 8 (≈ 26.7 µM) | 8 (≈ 26.7 µM) | 32 (≈ 107 µM) | 4 (≈ 13.4 µM) | 32 (≈ 107 µM) | 4 (≈ 13.4 µM) | 32 (≈ 107 µM) | 8 (≈ 26.7 µM) | 0.75 (≈ 2.51 µM) | 4 (≈ 13.4 µM) | 4 (≈ 13.4 µM) | 0.094 (≈ 0.314 µM) | 128 (≈ 428 µM) | MIC [21]: 32 µg/mL (≈ 107 µM)
2 | C[C@H]1COc2c(N3CCN(C)CC3)c(F)cc3c(=O)c(C(=O)O)cn1c23.C[C@H]1COc2c(N3CCN(C)CC3)c(F)cc3c(=O)c(C(=O)O)cn1c23.O [LEVOFLOXACIN] |  | < 0.12 | < 0.25 | < 0.25 | > 8 | 0.25 | > 8 | < 0.12 | < 0.12 | > 8 | < 0.25 | > 8 | < 0.25 | > 8 | < 0.12 | > 8 | < 0.25 | < 0.25 | 0.006 | > 8 | MIC [21]: > 8 µg/mL
3 | C[C@@H](O)[C@H]1C(=O)N2C(C(=O)O)=C(S[C@@H]3CN[C@H](C(=O)N(C)C)C3)[C@H](C)[C@H]12 [MEROPENEM] | 64 (≈ 167 µM) | 4 (≈ 10.4 µM) | 32 (≈ 83.4 µM) | 4 (≈ 10.4 µM) | 32 (≈ 83.4 µM) | 4 (≈ 10.4 µM) | 64 (≈ 167 µM) | 4 (≈ 10.4 µM) | 4 (≈ 10.4 µM) | 64 (≈ 167 µM) | 4 (≈ 10.4 µM) | 64 (≈ 167 µM) | 4 (≈ 10.4 µM) | 64 (≈ 167 µM) | 4 (≈ 10.4 µM) | 8 (≈ 20.9 µM) | 2 (≈ 5.22 µM) | 4 (≈ 10.4 µM) | 0.012 (≈ 0.0313 µM) | 128 (≈ 334 µM) | MIC [21]: 64 µg/mL (≈ 167 µM)
4 | COLISTIN |  |  |  |  |  |  |  |  |  |  |  |  |  |  |  |  |  |  |  |  | MIC [22]: 0.125 µg/mL; MIC [23]: 0.047 µg/mL; MIC [24]: 0.19 µg/mL; MIC [25]: 0.047 µg/mL; MIC [26]: 0.032 µg/mL; MIC [27]: 0.125 µg/mL; MIC [28]: 0.032 µg/mL; MIC [29]: 0.125 µg/mL; MIC [30]: 0.032 µg/mL; MIC [31]: 0.125 µg/mL; MIC [32]: 0.032 µg/mL; MIC [33]: 0.125 µg/mL; MIC [34]: 0.032 µg/mL; MIC [35]: 0.032 µg/mL; MIC [36]: 0.125 µg/mL; MIC [37]: 0.19 µg/mL; MIC [38]: 0.032 µg/mL; MIC [39]: 0.125 µg/mL; MIC [40]: 0.032 µg/mL
5 | GENTAMICIN | > 16 | > 16 | > 16 | > 16 | > 16 | 2 | < 1 | 2 | < 1 | < 1 | < 1 | < 1 | < 1 | < 1 | < 1 | > 16 | < 1 | < 1 | < 1 |  | 
